Laboratory results: ChEMBL document CHEMBL1123180, “Improved glucose tolerance in rats treated with oxazolidinediones” (1986)
Calls of active or inactive are those of the source. No cut-off for these calls is given here.

What was measured:
[1] = system: Rattus norvegicus; assay: Ability to lower blood sugar level at the dose of 10 mg/kg in fasted rats, by using glucose tolerance test(GTT); NA=Inactive; format: functional, organism-based; set-up: dose 10 mg/kg
Procedure, shortened: (§1)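 Male albino rats, groups of five or six, fasted 18–24 h. Glucose 1 g/kg given ip; test drug (0.1 to 100 mg/kg) or water (controls) given orally. Tail-vein blood sampled over 0–3 h; glucose (mg/100 mL) measured by Autoanalyser ferricyanide method. Value is percent lowering of blood glucose vs controls at 0.5 h; a lowering of ≥9% is needed for P = 0.05.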

[2] = system: Rattus norvegicus; assay: Compound was tested for the ability to lower blood sugar level at the dose of 10 mg/kg in fasted rats, by using glucose tolerance test(GTT); NA=Inactive; format: functional, organism-based; set-up: dose 10 mg/kg; procedure, shortened: as §1
[3] = system: Rattus norvegicus; assay: Ability to lower blood sugar level at the dose of 100 mg/kg in fasted rats, by using glucose tolerance test(GTT); format: functional; procedure, shortened: as §1
[4] = system: Rattus norvegicus; assay: Ability to lower blood sugar level at the dose of 5 mg/kg in fasted rats, by using glucose tolerance test(GTT); format: functional; procedure, shortened: as §1
[5] = system: Rattus norvegicus; assay: Ability to lower blood sugar level at the dose of 100 mg/kg in fasted rats, by using glucose tolerance test(GTT); NA=Inactive; format: functional, organism-based; set-up: dose 100 mg/kg; procedure, shortened: as §1
[6] = system: Rattus norvegicus; assay: Ability to lower blood sugar level at the dose of 25 mg/kg in fasted rats, by using glucose tolerance test(GTT); NA=Inactive; format: functional, organism-based; set-up: dose 25 mg/kg; procedure, shortened: as §1
[7] = system: Rattus norvegicus; assay: Ability to lower blood sugar level at the dose of 25 mg/kg in fasted rats, by using glucose tolerance test(GTT); format: functional; procedure, shortened: as §1
[8] = system: Rattus norvegicus; assay: Ability to lower blood sugar level at the dose of 10 mg/kg in fasted rats, by using glucose tolerance test(GTT); format: functional; procedure, shortened: as §1
[9] = system: Rattus norvegicus; assay: Ability to lower blood sugar level at the dose of 2.5 mg/kg in fasted rats, by using glucose tolerance test(GTT); format: functional; procedure, shortened: as §1
[10] = system: Rattus norvegicus; assay: Compound was tested for the ability to lower blood sugar level at the dose of 50 mg/kg in fasted rats, by using glucose tolerance test(GTT); format: functional; procedure, shortened: as §1
[11] = system: Rattus norvegicus; assay: Compound was tested for the ability to lower blood sugar level at the dose of 25 mg/kg in rats, by using glucose tolerance test(GTT); format: functional; procedure, shortened: as §1

O=C1NC(=O)C(c2c(Cl)cccc2-n2cccc2)O1 (stereo not given) was tested. Which Blood sugar lowering [1] did it give?
Its Blood sugar lowering is “inactive”.

With C/C=C/Oc1cccc(Cl)c1C1OC(=O)NC1=O (stereo not given) as the compound, how does the Blood sugar lowering [2] read?
The Blood sugar lowering was “inactive”.

O=C1NC(=O)C(c2ccc(OCc3ccccc3)cc2)O1 (stereo not given) was tested. Which Blood sugar lowering [3] did it give?
The Blood sugar lowering was 20%.

Which Blood sugar lowering [4] does the source give for COc1ccccc1C1OC(=O)NC1=O (stereo not given) here?
Its Blood sugar lowering is 14%.

How did the Blood sugar lowering [5] turn out when O=C1NC(=O)C(c2ccccc2)N1 (stereo not given) was run?
The Blood sugar lowering was “inactive”.

With COc1ccc(S(=O)(=O)N(C)C)cc1C1OC(=O)NC1=O (stereo not given) as the compound, how does the Blood sugar lowering [1] read?
Its Blood sugar lowering is “inactive”.

CCOc1cccc(F)c1C1OC(=O)NC1=O (stereo not given) was tested. Which Blood sugar lowering [4] did it give?
The Blood sugar lowering was 9%.

How did the Blood sugar lowering [6] turn out when O=C1NC(=O)C(c2c(Cl)cccc2[N+](=O)[O-])O1 (stereo not given) was run?
Its Blood sugar lowering is “inactive”.

With COc1cccc(NC(C)=O)c1C1OC(=O)NC1=O (stereo not given) as the compound, how does the Blood sugar lowering [6] read?
Its Blood sugar lowering is “inactive”.

How did the Blood sugar lowering [7] turn out when COc1ccc(C2OC(=O)NC2=O)c(OC)c1 (stereo not given) was run?
The Blood sugar lowering was 10%.

For COc1ccc(C(N)=O)cc1C1OC(=O)NC1=O (stereo not given), which Blood sugar lowering [6] is on record?
Its Blood sugar lowering is “inactive”.

How did the Blood sugar lowering [6] turn out when COc1ccc(CCn2ccnc2)cc1C1OC(=O)NC1=O (stereo not given) was run?
The Blood sugar lowering was “inactive”.

Which Blood sugar lowering [8] does the source give for O=C1NC(=O)C(c2ccccc2C(F)(F)F)O1 (stereo not given) here?
The Blood sugar lowering was 11%.

How did the Blood sugar lowering [8] turn out when COc1ccc(Cl)c(C)c1C1OC(=O)NC1=O (stereo not given) was run?
Its Blood sugar lowering is 12%.

With O=C1NC(=O)C(c2ccccc2OCCn2ccnc2)O1 (stereo not given) as the compound, how does the Blood sugar lowering [6] read?
The Blood sugar lowering was “inactive”.

How did the Blood sugar lowering [7] turn out when CCc1ccc(OC)c(C2OC(=O)NC2=O)c1 (stereo not given) was run?
Its Blood sugar lowering is 10%.

Which Blood sugar lowering [1] does the source give for O=C1NC(=O)C(c2c(Cl)cccc2OCC2CC2)O1 (stereo not given) here?
Its Blood sugar lowering is “inactive”.

With O=C1NC(=O)C(c2c(F)cccc2F)O1 (stereo not given) as the compound, how does the Blood sugar lowering [7] read?
Its Blood sugar lowering is 25%.

Which Blood sugar lowering ([9]; 2.5 mg/kg) does the source give for COc1ccc(Cl)cc1C1OC(=O)NC1=O (single isomer, unassigned; (-)) here?
Its Blood sugar lowering is 26%.

CCOc1ccc(Cl)cc1C1OC(=O)NC1=O (stereo not given) was tested. Which Blood sugar lowering [4] did it give?
Its Blood sugar lowering is 11%.

Which results are given for COc1ccc(C)cc1C1OC(=O)NC1=O (stereo not given)?
Blood sugar lowering [9]: 10%; Blood sugar lowering [8]: 21%

How did the Blood sugar lowering [6] turn out when COc1ccc(N)cc1C1OC(=O)NC1=O (stereo not given) was run?
The Blood sugar lowering was “inactive”.

With COc1cccc(C(F)(F)F)c1C1OC(=O)NC1=O (stereo not given) as the compound, how does the Blood sugar lowering [6] read?
The Blood sugar lowering was “inactive”.

For CN1C(=O)OC(c2ccccc2)C1=O (stereo not given), which Blood sugar lowering [5] is on record?
Its Blood sugar lowering is “inactive”.

COc1cc(C2OC(=O)NC2=O)c(C)cc1F (stereo not given) was tested. Which Blood sugar lowering [1] did it give?
Its Blood sugar lowering is “inactive”.

Which Blood sugar lowering [8] does the source give for COc1c(Cl)cc(F)cc1C1OC(=O)NC1=O (stereo not given) here?
Its Blood sugar lowering is 15%.

With O=C1NC(=O)C(Cc2ccccc2)O1 (stereo not given) as the compound, how does the Blood sugar lowering [7] read?
Its Blood sugar lowering is 9%.

With COc1ccc(C(=O)O)cc1C1OC(=O)NC1=O (stereo not given) as the compound, how does the Blood sugar lowering [6] read?
Its Blood sugar lowering is “inactive”.

Which Blood sugar lowering [5] does the source give for Nc1ccc(C2OC(=O)NC2=O)cc1 (stereo not given) here?
Its Blood sugar lowering is “inactive”.

Which Blood sugar lowering [6] does the source give for O=C1NC(=O)C(c2c(Cl)cccc2OCc2ccccc2)O1 (stereo not given) here?
Its Blood sugar lowering is “inactive”.

For O=C(Nc1ccccc1C1OC(=O)NC1=O)NC1CCCCC1 (stereo not given), which Blood sugar lowering [6] is on record?
The Blood sugar lowering was “inactive”.

For O=C1NC(=O)C(c2c(Cl)cccc2Cl)O1 (stereo not given), which Blood sugar lowering [7] is on record?
The Blood sugar lowering was 21%.

With CCOc1ccccc1C1OC(=O)NC1=O (stereo not given) as the compound, how does the Blood sugar lowering [4] read?
The Blood sugar lowering was 15%.

How did the Blood sugar lowering [6] turn out when COc1cccc(N)c1C1OC(=O)NC1=O (stereo not given) was run?
Its Blood sugar lowering is “inactive”.

How did the Blood sugar lowering [1] turn out when COc1cccc(C2OC(=O)NC2=O)c1 (stereo not given) was run?
The Blood sugar lowering was “inactive”.

Which Blood sugar lowering [4] does the source give for O=C1NC(=O)C(c2ccccc2F)O1 (stereo not given) here?
Its Blood sugar lowering is 10%.

Which Blood sugar lowering [7] does the source give for O=C1NC(=O)C(c2ccccc2[N+](=O)[O-])O1 (stereo not given) here?
Its Blood sugar lowering is 11%.

How did the Blood sugar lowering [3] turn out when COc1ncccc1C(=O)NCCc1ccc(C2OC(=O)NC2=O)cc1 (stereo not given) was run?
The Blood sugar lowering was 26%.

Which Blood sugar lowering [10] does the source give for O=C1NC(=O)C(c2ccc(Cl)cc2)O1 (stereo not given) here?
The Blood sugar lowering was 12%.

How did the Blood sugar lowering [4] turn out when CCOc1ccc(F)cc1C1OC(=O)NC1=O (stereo not given) was run?
Its Blood sugar lowering is 9%.

CCOc1ccc(C2OC(=O)NC2=O)cc1 (stereo not given) was tested. Which Blood sugar lowering [3] did it give?
The Blood sugar lowering was 18%.

For COc1cccc(C)c1C1OC(=O)NC1=O (stereo not given), which Blood sugar lowering [8] is on record?
The Blood sugar lowering was 10%.

O=C1NC(=O)C(c2ccccc2)O1 (stereo not given) [PEMOLINE DIONE] was tested. Which Blood sugar lowering [3] did it give?
The Blood sugar lowering was 35%.

What about the Blood sugar lowering [11] of the same compound?
The Blood sugar lowering was 26%.

And the Blood sugar lowering [8]?
Its Blood sugar lowering is 13%.

For COc1ccc(C2OC(=O)NC2=O)cc1 (stereo not given), which Blood sugar lowering [3] is on record?
Its Blood sugar lowering is 19%.

With CSc1cccc(F)c1C1OC(=O)NC1=O (stereo not given) as the compound, how does the Blood sugar lowering [7] read?
The Blood sugar lowering was 18%.

Which Blood sugar lowering [8] does the source give for O=C1NC(=O)C(c2cccc(F)c2)O1 (stereo not given) here?
The Blood sugar lowering was 10%.

With COc1ccc(C#N)cc1C1OC(=O)NC1=O (stereo not given) as the compound, how does the Blood sugar lowering [7] read?
Its Blood sugar lowering is 19%.
